According to BindingDB's records for doi:10.1021/jm049389h (Johns Hopkins University, 2005):

Target: Fatty acid synthase (Homo sapiens, UniProt P49327)
Assay: Inhibitory concentration against purified human fatty acid synthase activity in ZR-75-1 breast cancer cells
Procedure, shortened: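 FAS purified from ZR-75-1 human breast cancer cells (2 µg per well). Overall reaction read at 37 °C as malonyl-CoA-dependent NADPH oxidation at 340 nm, every 10 s for 5 min. Average of duplicate runs; neg means IC50 > 50 µg/mL.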

Fatty acid synthase, sequence (P49327 whole entry): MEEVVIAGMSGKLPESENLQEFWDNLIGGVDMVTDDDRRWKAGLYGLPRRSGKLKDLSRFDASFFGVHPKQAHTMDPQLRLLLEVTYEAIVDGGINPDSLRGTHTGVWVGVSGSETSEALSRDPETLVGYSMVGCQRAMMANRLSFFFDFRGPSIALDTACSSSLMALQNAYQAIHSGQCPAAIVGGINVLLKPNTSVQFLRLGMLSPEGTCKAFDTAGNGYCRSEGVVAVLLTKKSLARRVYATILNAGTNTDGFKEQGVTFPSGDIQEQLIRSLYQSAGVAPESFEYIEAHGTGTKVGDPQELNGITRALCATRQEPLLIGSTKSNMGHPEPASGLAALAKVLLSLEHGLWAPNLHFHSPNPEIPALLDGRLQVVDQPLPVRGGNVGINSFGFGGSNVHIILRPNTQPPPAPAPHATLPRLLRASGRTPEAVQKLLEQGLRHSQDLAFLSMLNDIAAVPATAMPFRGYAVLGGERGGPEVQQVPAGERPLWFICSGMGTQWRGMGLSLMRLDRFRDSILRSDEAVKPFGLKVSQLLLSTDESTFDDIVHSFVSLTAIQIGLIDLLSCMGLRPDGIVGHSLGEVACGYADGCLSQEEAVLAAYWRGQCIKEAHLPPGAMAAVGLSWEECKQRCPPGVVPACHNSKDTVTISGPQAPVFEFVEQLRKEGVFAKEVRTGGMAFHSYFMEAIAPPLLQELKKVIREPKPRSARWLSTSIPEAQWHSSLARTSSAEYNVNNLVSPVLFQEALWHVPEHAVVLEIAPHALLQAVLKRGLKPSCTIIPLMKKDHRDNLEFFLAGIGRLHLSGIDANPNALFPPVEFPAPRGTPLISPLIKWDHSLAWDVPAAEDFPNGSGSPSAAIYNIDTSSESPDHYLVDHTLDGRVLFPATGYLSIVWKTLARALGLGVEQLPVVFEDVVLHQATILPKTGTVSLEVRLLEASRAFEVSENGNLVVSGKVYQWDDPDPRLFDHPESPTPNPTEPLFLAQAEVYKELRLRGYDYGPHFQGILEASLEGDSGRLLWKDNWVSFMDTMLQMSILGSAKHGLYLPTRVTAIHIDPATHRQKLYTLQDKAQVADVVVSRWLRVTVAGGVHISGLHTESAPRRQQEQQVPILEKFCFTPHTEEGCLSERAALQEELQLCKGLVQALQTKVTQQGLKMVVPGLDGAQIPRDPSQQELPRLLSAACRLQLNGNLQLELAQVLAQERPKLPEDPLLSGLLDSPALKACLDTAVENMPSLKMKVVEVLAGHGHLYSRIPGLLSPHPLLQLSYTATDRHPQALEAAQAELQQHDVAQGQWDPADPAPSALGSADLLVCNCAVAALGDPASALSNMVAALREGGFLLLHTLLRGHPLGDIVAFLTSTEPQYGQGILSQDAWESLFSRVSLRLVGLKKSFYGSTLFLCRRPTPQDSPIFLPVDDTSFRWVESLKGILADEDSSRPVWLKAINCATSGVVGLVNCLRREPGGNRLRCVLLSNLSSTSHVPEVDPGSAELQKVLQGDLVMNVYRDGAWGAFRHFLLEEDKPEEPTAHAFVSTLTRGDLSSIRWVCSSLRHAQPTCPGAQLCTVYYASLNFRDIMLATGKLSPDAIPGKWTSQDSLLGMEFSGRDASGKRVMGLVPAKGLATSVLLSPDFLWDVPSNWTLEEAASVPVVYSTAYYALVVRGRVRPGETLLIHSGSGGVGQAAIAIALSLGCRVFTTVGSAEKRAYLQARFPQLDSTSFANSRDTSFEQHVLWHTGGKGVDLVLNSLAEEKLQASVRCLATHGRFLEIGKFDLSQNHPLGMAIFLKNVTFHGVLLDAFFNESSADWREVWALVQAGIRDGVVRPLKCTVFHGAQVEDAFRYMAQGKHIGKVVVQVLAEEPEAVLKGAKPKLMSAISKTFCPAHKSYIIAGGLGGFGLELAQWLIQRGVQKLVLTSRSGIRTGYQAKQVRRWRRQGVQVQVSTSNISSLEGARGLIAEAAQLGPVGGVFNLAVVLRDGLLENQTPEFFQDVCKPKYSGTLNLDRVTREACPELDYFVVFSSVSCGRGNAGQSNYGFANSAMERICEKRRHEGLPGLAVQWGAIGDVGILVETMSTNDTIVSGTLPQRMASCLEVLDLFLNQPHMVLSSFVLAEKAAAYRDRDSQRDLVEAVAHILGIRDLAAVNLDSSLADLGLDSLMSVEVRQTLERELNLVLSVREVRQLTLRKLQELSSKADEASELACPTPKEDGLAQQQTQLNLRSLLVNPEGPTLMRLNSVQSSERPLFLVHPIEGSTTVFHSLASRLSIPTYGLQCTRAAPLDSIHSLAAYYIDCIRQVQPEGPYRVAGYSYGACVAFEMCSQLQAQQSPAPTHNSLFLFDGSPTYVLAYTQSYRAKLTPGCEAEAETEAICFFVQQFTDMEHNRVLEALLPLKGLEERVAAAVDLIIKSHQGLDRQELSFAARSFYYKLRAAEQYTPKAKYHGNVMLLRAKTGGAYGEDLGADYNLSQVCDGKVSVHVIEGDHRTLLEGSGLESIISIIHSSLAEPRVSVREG

C=C/C(C)=C/[C@@]1(C)SC(=O)C(C)C1=O (stereo partly drawn) [(R)-(+)-Thiolactomycin] gave an IC50 of 99.8 µM.
